Screening results deposited in PubChem by The Scripps Research Institute Molecular Screening Center.
In the library only some 1.9% were active in any assay of this set; here they are far more common.
PLC-beta3 inh: blocks human PLC-beta3 enzyme activity; Purified PLC-beta3, fluorogenic substrate, fluorescence; inhibition, % at 12.2 µM; 0.18% of 370,000 active; AID 720704; in the data active means inhibition above about 11%;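 further: 0% = median of compound wells on plate and 100% = full blocker control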
DAGLB inhibitor: blocks human DAGLB lipase activity; Q8NCG7; HEK293T DAGLB membrane lysate, EnzChek fluorogenic substrate; inhibition, % at 5.17 µM; 0.059% of 340,000 active; in the data active means inhibition above about 34%;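 further: 0% = enzyme with vehicle and 100% = wells lacking enzyme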
PLC-gamma1 inh: inhibitors of human phospholipase C gamma1. P19174. purified PLC-gamma1, fluorogenic substrate, fluorescence. inhibition, % at 12.2 µM. 0.84% of 370,000 active. AID 720700; in the data active means inhibition above about 9.5%
sPLA2-III inh: Blocks human group III sPLA2 activity | AID 743126 | 0.56% of 370,000 active | inhibition, % at 12.2 µM | QFRET BODIPY PC-A2 liposome hydrolysis, fluorescence;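 active means inhibition above mean plus 3 SD of compounds lying within the high and low control bounds, cut at about 19% in these data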;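 further: 0% = median of test compound wells and 100% = no enzyme DMSO wells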
Tb MetRS inh: blocks T. brucei methionyl-tRNA synthetase activity; purified T. brucei MetRS, ATP depletion, Kinase-Glo luminescence; inhibition, % at 11.9 µM; 0.4% of 360,000 active; AID 624268;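 active means inhibition above a per-plate cutoff of the control wells' mean inhibition plus 3 SD, cut at about 5.5% in these data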;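 further: 0% = DMSO wells median and 100% = median of wells with control inhibitor compound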
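Material: T. brucei methionyl-tRNA synthetase, purified; reagent: substrates ATP, L-methionine and bulk Escherichia coli tRNA; dosing: 11.9 µM single point; timing: 15 min plus 2 h at 25 °C; detection: luminescence of leftover ATP; evaluation: % inhibition; control set: DMSO-only wells as low control; replicates: singlicate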
The depositor's hits bear a star; · = not tested or not shown.

SMILES	PLC-beta3 inh	DAGLB inhibitor	PLC-gamma1 inh	sPLA2-III inh	Tb MetRS inh
C=CCN1CCN(C(=O)c2cc3c(s2)CCC(CC)C3)CC1 (stereo not given)	1	-3	9.7*	6	0
CC(=O)c1ccc(Nc2nc(C(N)C(C)C)cs2)cc1 (stereo not given)	-88	·	-64	14	0
COc1ccc(NC(=O)/C(C#N)=C/c2cccnc2)c(OC)c1	-6	0	-2	-4	0
Cc1ccc(C)c(S(=O)(=O)/N=C2\C=C(NS(=O)(=O)c3ccccc3)C(=O)c3ccccc32)c1	-10	28	-1	-9	0
O=C(NCCN1CCc2ccccc2C1)Nc1ccc([N+](=O)[O-])cc1	-4	0	3	21*	0
OC(CSc1ccccc1Cl)CN1CCN(c2ccc(F)cc2)CC1 (stereo not given)	6	-9	4	-11	0
COc1cc(NC(=O)c2ccccc2)c(C)cc1NC(=O)CSc1nnc(-c2cnccn2)n1-c1ccc(C)cc1	3	·	0	-2	·
S=C(NCCSCc1ccc(Cl)cc1Cl)Nc1ccccc1	-1	0	-1	-13	70*
O=C1CCCN2N=C(SCC(=O)Nc3nc4ccccc4s3)SC2=N1	-3	4	10*	-6	-1
O=C(CC1SC(=Nc2ccccc2)N(CCCO)C1=O)Nc1ccc(Cl)cc1 (stereo not given)	·	-3	·	·	14*
COC(=O)c1ccc(CN2C(=O)[C@]3(OCCC=C[C@H]3C)c3cc(OC)ccc32)cc1	2	·	1	3	·
O=C(CS(=O)CC(=O)Nc1cccc2c1CCCC2)Nc1ccc(F)cc1 (stereo not given)	8	6	15*	-11	0
CC(=O)Nc1sc(C)c(C)c1C(=O)OCC(=O)NCc1ccc(Cl)cc1	-4	0	12*	4	0
O=S(=O)(Nc1ccc2c(c1)CCC2)c1cccs1	-2	1	0	-14	0
Clc1ccc(-c2nnc3n2N=C(c2ccc(-c4ccccc4)cc2)CS3)c(Cl)c1	3	·	-1	3	·
C=CCn1cc(/C=N/Nc2nc3ccccc3[nH]2)c2ccccc21	-9	4	-13	2	5.6*
CC(=O)c1ccc2c(c1)C1C=CCC1C(C(=O)O)N2 (stereo not given)	-9	·	12*	-11	0
Cc1ccc(-n2c(SCc3cccc(F)c3)nc3ccccc3c2=O)cc1	-3	·	-3	8	·
COCC(=O)N[C@H]1C[C@@H]2O[C@H](CO)CC[C@@H]2O[C@@H]1CCc1ccc(-c2ccccc2)cc1	4	·	2	-3	·
O=C(O)C1=NN(c2cc(Cl)c(S(=O)(=O)O)cc2Cl)C(=O)C1	1	-1	15*	-1	0
COC1=C(Br)C(=O)c2nc(C)ccc2C1=O	-1	-5	15*	4	0
Cc1cnn(C(=S)NCc2ccc(Cl)cc2)c1	9	·	13*	1	·
Cc1cc(C)c(S(=O)(=O)/N=C2/C=C(Sc3ncn[nH]3)C(=O)c3ccccc32)cc1C	-4	1	12*	-20	2
O=S1(=O)CCN2C(c3ccc4c(c3)CCCC4)=CSC2=N1	11*	1	1	6	-1
CC(C)(CN1CCNCC1)NS(=O)(=O)c1ccc(Cl)cc1	-1	-1	16*	-29	0
Cc1cc(NS(C)(=O)=O)c(=O)n(Cc2cccc(F)c2)c1	-8	1	-10	23*	0
Cc1ccccc1-c1cnc(C(O)c2ccc(Cl)cc2C)[nH]1 (stereo not given)	6	·	5	-4	0
O=C(NC(=S)NCc1ccccc1)c1cccs1	-4	-2	-2	2	0
COc1ccc(-c2c(S(=O)(=O)c3ccccc3)cnn2-c2ccccc2)cc1	2	-4	0	-9	-1
COC(=O)C(C(=O)OC)[C@@H]1C=C[C@H](C[N+](=O)[O-])N(C(C)=O)C1	4	-2	12*	3	0
